In article PMC11489580 (Scientific Reports, 2024):
pIC50: −log10 of the molar value.

Key:
RAW 264.7 cells [1] = test: Apoptosis: caspase 3 cleavage; format: cell-based, murine; settings: RAW 264.7, 48 h, 15 µM (western blot, Annexin V)
In short: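 RAW 264.7 cells seeded at 50,000 cells/mL and co-treated 48 h with test compound plus CellEvent caspase-3/7 reagent, imaged every 4 h by IncuCyte. For the western blot and Annexin V: 48 h with 15 µM test compound or DMSO. Controls were staurosporin 1 µM ± QVD 10 µM for 4 h. Blots probed for caspase 3, PARP and β-actin. Annexin V-FITC/PI staining was read by flow cytometry as fold change vs DMSO.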

[2] = molecular target: rM1M2_HuR (first two RRM domains of human HuR) / 5'-DY681-labeled AU-rich RNA probe (Homo sapiens, UniProt Q15717); test: RNA Electrophoretic Mobility Shift Assay; format: binding
Sequence of rM1M2_HuR (first two RRM domains of human HuR) / 5'-DY681-labeled AU-rich RNA probe (Q15717 20-186 limits assumed): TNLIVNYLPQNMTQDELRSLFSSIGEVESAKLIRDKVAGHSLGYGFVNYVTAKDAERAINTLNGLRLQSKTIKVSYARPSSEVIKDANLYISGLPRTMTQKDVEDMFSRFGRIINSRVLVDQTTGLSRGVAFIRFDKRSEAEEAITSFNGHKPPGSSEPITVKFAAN
In short: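 Human HuR RRM1-2 (rM1M2) was expressed in E. coli BL21. Protein (3.7 nM) was incubated 20 min with 1 nM 5′-DY681-labelled 26-nt AU-rich RNA and DMSO or test compound (15 µM screen; 0.01–25 µM dose–response). Samples ran on 4% native polyacrylamide at 80 V, 1.5 h, and were scanned for DY681. IC50 came from titration curves of band quantification.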

[3] = molecular target: His-tagged rM1M2 HuR protein / 5'-Bi-TNF ARE probe (Homo sapiens, UniProt Q15717); test: Homogeneous Time-Resolved Fluorescence; format: binding
Sequence of His-tagged rM1M2 HuR protein / 5'-Bi-TNF ARE probe (Q15717 20-186 limits assumed): as above
In short: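 His-tagged HuR M1M2 (20 nM) incubated with a biotinylated 26-nt TNF ARE RNA probe (50 nM), donor/acceptor beads and test compound (0.01–100 µM); DMSO control; protein hook point determined beforehand. HTRF signal was normalised to DMSO and fitted by nonlinear regression with a one-site model to give IC50. Mean ± s.d. of three independent experiments.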

[4] = Kinetic solubility by LC-MS in PBS with DMSO; format: physicochemical; settings: 20% DMSO
[5] = test system: RAW264.7 murine macrophages; test: OZblue cell viability assay; format: cell-based; settings: Mus musculus, RAW264.7, 48 h, read-out: IC50 cell viability
In short: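 RAW264.7 murine macrophages exposed for 48 h to test compound at 1 to 50 µM. Viability was read with the OZblue reagent and IC50 taken from the concentration–response. Mean ± s.d. of three independent experiments.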

RAW 264.7 cells [6] = test: Cell cycle analysis, propidium iodide FACS; format: cell-based, murine; settings: 2 / TM7n and 5 / TM11 at 10 µM and 20 µM, respectively, 48 h
In short: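 RAW 264.7 cells seeded at 250.000 cells/mL and exposed to test compound for 48 h, then fixed in 70% ethanol and stained with propidium iodide for flow cytometry. Controls were serum-free starvation for 24 h (G0/G1 block) and nocodazole for 2 h (G2/M block). Mean ± s.d. of three independent experiments.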

RAW 264.7 cells [7] = test: Real-time cell proliferation by Incucyte; format: cell-based, murine; settings: RAW 264.7, 72 h
In short: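 Growth curves were recorded by live-cell IncuCyte imaging of RAW 264.7 cells treated with test compounds over 72 h, and analysed in IncuCyte. Mean ± s.d. of three independent experiments.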

[8] = test system: LPS-stimulated RAW264.7 cells; test: qRT-PCR of LPS-induced genes; format: cell-based, murine; settings: co-treatment LPS 1 µg/mL and TM 10 µM, 6 h
[9] = test system: LPS-stimulated RAW264.7 cells; test: Cxcl10 secretion by ELISA; format: cell-based, murine; settings: co-treatment LPS 1 µg/mL and TM 10 µM, 6 h
In short: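 RAW264.7 seeded at 200.000 cells/mL and given LPS 1 µg/mL. Test compound (10 µM) or DMSO was either co-added for 6 h, or added after 2 h of LPS for a further 4 h. Supernatant was diluted 1:2 for mouse CXCL10 sandwich ELISA (TMB, 605 nm). pg/mL was normalised to crystal violet cell counts and expressed as % of LPS + DMSO; mean ± s.d., three independent experiments.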

pIC50 [2] | inhibitory effect on HuR-RNA complex formation (REMSA screen) ([2]; TMs at 15 µM, 3.7 nM rM1M2_HuR, 1 nM RNA probe) | pIC50 [3] | solubility relative to 2 / TM7n or 1 / TM6a [4] | SMILES | activation of apoptosis (caspase 3, PARP cleavage, Annexin V) (RAW 264.7 cells [1]) | pIC50 [5] | cell cycle distribution (RAW 264.7 cells [6]) | proliferation rate (real-time growth) (RAW 264.7 cells [7]) | expression of LPS-induced readout genes (Cxcl10, Fas, Nos2, Il1β) [8] | Cxcl10 level in supernatant [9]
– | – | – | – | Cc1occ2c1C(=O)c1c(O)ccc(O)c1C2 [MS-444, reference compound] | absence of apoptotic effect | – | – | – | – | –
6.11 | greatest inhibitory effect | 6.17 | ten times more soluble | O=C1C=Cc2c(c(-c3ccco3)cn2S(=O)(=O)c2ccccc2)C1=O [5 / TM11, 3-(furan-2-yl)-1-(phenylsulfonyl)-1 H-indole-4,5-dione] | did not observe the activation of the apoptotic machinery | 4.82 | accumulation of the cells in the S and G2/M phases | dose-dependent decrease in proliferation rate | ability to counteract the effect of LPS stimulation | downregulation of its level
